The values below come from ChEMBL document CHEMBL4350955, “Novel Chemical Series of 5-Lipoxygenase-Activating Protein Inhibitors for Treatment of Coronary Artery Disease” (J Med Chem, 2019).

pEC50, pIC50: −log10 of the molar value. In brackets after ≈: the same amount, converted by molar mass. Activity calls are given as the source filed them. The calls are words filed in the database; no cut-off is given here.

Series [1] is described as follows: Chemical stability of the compound. The series is classed as physicochemical.
A short description of series [2]: Distribution coefficient between octanol and sodium phosphate buffer, logD of the compound in pH 7.4 buffer by LC-MS/MS-based shake flask method.
Series [3] deals with CYP450 (Homo sapiens, UniProt P04798+P05177+P05181+P08684+P10632+P10635+P11509+P11712+P13584+P20813+P20815+P20853+P24462+P24903+P33260+P33261+P51589+P78329+P98187+Q02928+Q08477+Q16678+Q16696+Q5TCH4+Q6VVX0+Q7Z449+Q8TAV3+Q96SQ9+Q9HB55). Description: Inhibition of CYP450 assessed as maximum reduction in metabolite formation using coumarin based substrate by fluorescence assay. The series is classed as ADME, protein assay. As to conditions: probe coumarin based substrate.

For series [4], the target named is Prostaglandin G/H synthase 2 (Homo sapiens, UniProt P35354). The series can be described thus: Inhibition of COX-2 in human whole blood assessed as reduction in LPS-stimulated prostaglandin E2 production preincubated for 15 mins followed by LPS stimulation and measured after overnight incubation by EIA. The series is classed as tissue-based.
The target in series [5] is Prostaglandin G/H synthase 1 (Homo sapiens, UniProt P23219). The series can be described thus: Inhibition of COX-1 in human whole blood assessed as reduction in calcium ionophore-stimulated thromboxane B2 production preincubated for 30 mins followed by calcium ionophore stimulation and measured after 20 mins by EIA. The series is classed as tissue-based.
The nature of series [6]: Selectivity ratio of inhibition of COX-1 in human whole blood to Inhibition of 5-lipoxygenase (unknown origin).
Series [7] can be described thus: Selectivity ratio of inhibition of COX-2 in human whole blood to Inhibition of 5-lipoxygenase (unknown origin).
Series [8] deals with L5178Y. Description: Genotoxicity in mouse L5178Y cells by micronucleus Assay. The series is classed as toxicity, cell-based.
For series [9], the target named is Aryl hydrocarbon receptor (Homo sapiens, UniProt P35869). Description: Agonist activity at AhR in human HepG2 cells assessed as induction of CYP1A1 activity at 0.001 to 30 uM measured after 24 hrs by immunocytochemistry analysis. Format: ADME, cell-based. As to conditions: hepg2, 24 h.
In series [10] the target is Bile salt export pump (Homo sapiens, UniProt O95342). The series can be described thus: Inhibition of recombinant human BSEP expressed in baculovirus infected Sf21 insect cell vesicles assessed as reduction in NBD-taurocholate uptake by fluorescence assay. Format: ADME.
Bile salt export pump, sequence (O95342 whole entry): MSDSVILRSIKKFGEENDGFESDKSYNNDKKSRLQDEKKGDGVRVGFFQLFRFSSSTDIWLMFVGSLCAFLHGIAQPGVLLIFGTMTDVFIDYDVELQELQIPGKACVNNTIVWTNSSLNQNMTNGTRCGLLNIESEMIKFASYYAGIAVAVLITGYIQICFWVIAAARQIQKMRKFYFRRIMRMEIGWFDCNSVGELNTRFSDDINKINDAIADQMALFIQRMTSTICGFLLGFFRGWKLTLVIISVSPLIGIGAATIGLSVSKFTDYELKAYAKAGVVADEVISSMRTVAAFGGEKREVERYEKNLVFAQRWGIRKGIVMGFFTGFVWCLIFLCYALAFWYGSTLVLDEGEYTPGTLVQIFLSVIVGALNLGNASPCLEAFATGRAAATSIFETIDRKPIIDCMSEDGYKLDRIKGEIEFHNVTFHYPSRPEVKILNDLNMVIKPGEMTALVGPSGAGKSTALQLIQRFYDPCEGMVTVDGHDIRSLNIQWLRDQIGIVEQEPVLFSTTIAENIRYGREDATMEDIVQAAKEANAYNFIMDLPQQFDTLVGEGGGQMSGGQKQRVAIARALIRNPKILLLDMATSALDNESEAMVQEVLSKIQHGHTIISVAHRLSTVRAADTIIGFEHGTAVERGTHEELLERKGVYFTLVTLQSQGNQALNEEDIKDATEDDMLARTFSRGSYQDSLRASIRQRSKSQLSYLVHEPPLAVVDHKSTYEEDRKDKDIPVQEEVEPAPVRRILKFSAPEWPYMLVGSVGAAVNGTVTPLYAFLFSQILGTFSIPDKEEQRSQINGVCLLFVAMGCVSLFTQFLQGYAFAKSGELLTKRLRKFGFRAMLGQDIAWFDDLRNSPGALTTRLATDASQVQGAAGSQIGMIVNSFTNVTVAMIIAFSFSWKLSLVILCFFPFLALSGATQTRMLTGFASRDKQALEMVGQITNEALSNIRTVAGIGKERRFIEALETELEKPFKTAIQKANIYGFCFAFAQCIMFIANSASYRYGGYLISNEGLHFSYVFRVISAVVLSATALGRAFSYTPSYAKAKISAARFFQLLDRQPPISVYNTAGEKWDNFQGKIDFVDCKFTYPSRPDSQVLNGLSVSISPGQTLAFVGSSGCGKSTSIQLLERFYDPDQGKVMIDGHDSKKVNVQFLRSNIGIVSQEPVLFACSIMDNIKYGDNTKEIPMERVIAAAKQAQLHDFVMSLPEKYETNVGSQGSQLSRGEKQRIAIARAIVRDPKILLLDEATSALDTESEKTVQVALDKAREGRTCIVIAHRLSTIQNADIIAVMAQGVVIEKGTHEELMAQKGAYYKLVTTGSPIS
A short description of series [11]: Inhibition of phospholipidosis in rat H42EC3 cells assessed as reduction in NBD-PE accumulation by SYTOX orange staining-based high content imaging analysis. The series is classed as cell-based.
For series [12], the target named is ATP-binding cassette sub-family C member 2 (Rattus norvegicus, UniProt Q63120). Description: Inhibition of Sprague-Dawley rat Mrp2 expressed in baculovirus infected Sf21 insect cell vesicles assessed as reduction in CDF uptake by fluorescence assay.
ATP-binding cassette sub-family C member 2, sequence (Q63120 whole entry): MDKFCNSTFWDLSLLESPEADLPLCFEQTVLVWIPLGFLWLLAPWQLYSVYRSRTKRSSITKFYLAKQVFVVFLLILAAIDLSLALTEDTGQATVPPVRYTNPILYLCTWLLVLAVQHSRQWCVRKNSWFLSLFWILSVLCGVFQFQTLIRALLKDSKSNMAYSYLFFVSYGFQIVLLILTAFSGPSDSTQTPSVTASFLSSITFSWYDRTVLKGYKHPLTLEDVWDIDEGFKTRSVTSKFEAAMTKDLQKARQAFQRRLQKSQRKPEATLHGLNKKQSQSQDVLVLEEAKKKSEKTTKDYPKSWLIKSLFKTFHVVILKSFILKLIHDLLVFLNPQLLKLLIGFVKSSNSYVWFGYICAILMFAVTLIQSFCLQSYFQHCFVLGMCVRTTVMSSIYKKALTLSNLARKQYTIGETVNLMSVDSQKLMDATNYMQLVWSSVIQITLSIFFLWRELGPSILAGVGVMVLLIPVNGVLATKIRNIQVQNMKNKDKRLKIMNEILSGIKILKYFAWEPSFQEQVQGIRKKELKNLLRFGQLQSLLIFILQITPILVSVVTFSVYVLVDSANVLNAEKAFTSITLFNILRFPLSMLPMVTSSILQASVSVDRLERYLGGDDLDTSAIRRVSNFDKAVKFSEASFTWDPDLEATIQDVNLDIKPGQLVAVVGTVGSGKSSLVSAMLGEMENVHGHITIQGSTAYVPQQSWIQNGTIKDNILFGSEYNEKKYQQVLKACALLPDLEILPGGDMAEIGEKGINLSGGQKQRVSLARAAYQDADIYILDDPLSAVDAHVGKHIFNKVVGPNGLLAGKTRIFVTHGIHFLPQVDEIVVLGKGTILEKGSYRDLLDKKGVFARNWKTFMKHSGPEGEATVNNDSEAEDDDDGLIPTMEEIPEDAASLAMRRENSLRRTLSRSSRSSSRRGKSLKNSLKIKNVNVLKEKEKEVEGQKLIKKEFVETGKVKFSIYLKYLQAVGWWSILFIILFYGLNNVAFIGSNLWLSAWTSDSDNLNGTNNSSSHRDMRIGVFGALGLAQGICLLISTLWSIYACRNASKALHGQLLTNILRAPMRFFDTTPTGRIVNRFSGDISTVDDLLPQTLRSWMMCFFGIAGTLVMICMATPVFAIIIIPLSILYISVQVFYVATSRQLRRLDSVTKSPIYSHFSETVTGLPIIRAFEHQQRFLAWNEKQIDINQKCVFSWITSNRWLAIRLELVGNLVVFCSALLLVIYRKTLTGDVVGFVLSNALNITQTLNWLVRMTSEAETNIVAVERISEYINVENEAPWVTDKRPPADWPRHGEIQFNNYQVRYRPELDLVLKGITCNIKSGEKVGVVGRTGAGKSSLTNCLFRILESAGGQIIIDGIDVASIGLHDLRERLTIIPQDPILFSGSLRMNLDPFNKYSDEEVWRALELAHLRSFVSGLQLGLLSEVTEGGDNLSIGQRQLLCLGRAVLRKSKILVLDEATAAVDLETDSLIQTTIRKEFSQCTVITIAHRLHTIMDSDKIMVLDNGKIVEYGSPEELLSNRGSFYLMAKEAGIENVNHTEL
In series [13] the target is T1, Arachidonate 5-lipoxygenase-activating protein (Homo sapiens, UniProt P20292).
T1 sequence (P20292 whole entry): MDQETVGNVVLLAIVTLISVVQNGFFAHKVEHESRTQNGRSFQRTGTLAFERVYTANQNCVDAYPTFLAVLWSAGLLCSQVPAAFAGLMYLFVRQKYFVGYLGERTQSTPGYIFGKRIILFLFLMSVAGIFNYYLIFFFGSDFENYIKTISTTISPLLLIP
Description: Inhibition of [3H]MK0591 binding to human FLAP expressed in […] cell membranes measured after 60 to 80 mins by scintillation counting method.

Series [14] addresses T2, Arachidonate 5-lipoxygenase-activating protein (Homo sapiens) (UniProt P20292).
T2 sequence (whole entry): T1 sequence (P20292 whole entry)
The series can be described thus: (§1) Inhibition of FLAP in human whole blood assessed as reduction in calcium ionophore-stimulated LTB4 production preincubated for 30 mins followed by calcium ionophore stimulation and measured after 20 mins by EIA. Format: tissue-based.

In series [15] the target is T1, Arachidonate 5-lipoxygenase-activating protein. Described as §1. The series is classed as tissue-based.
The nature of series [16]: Intrinsic clearance in cryopreserved human hepatocytes assessed as per million cells at 1 uM measured up to 60 mins by LC-MS/MS analysis. The series is classed as ADME, cell-based, Hepatocyte. As to conditions: read-out: CLH.
Series [17] in a line: Apparent permeability across apical to basolateral side in human Caco2 cells. To be noted: Caco-2. A general note: Passage across Caco-2 layers is used to estimate intestinal permeability.
Series [18] has as its target Voltage-gated inwardly rectifying potassium channel KCNH2 (Homo sapiens, UniProt Q12809). Description: Inhibition of human ERG by high-throughput electrophysiology assay.
Series [19] can be described thus: Metabolic stability in human hepatocytes assessed as parent compound remaining. The series is classed as ADME, cell-based, Hepatocyte.
A short description of series [20]: Clearance in po or iv dosed Sprague-Dawley rat. Format: ADME, organism-based. To be noted: in vivo.
A short description of series [21]: Volume of distribution at steady state in po or iv dosed Sprague-Dawley rat. Format: ADME, organism-based. As to conditions: in vivo, read-out: Vdss.
A short description of series [22]: Half-life in po or iv dosed Sprague-Dawley rat. The series is classed as ADME, organism-based. To be noted: in vivo.
A short description of series [23]: Bioavailability in po dosed Sprague-Dawley rat. The series is classed as ADME, organism-based. To be noted: in vivo.
Series [24] is described as follows: Protein binding in human plasma assessed as unbound fraction by LC-MS based equilibrium dialysis analysis. Format: ADME, cell-free. Background: Equilibrium dialysis compares concentrations on both sides of a semipermeable membrane.
The nature of series [25]: Protein binding in Sprague-Dawley rat plasma assessed as unbound fraction by LC-MS based equilibrium dialysis analysis. The series is classed as ADME, cell-free.
A short description of series [26]: Oral bioavailability in Beagle dog at 0.1 to 1 umol/kg administered twice daily via gavage for 3 days and measured up to 79 hrs. To be noted: in vivo. The series is classed as ADME, organism-based, Canis lupus familiaris.
Series [27] in a line: Volume of distribution in Beagle dog at 0.004 to 0.1 umol/kg, iv or 0.1 to 1 umol/kg, po via gavage measured up to 79 hrs. Format: ADME, organism-based, Canis lupus familiaris. As to conditions: in vivo.
Series [28] can be described thus: Clearance in Beagle dog at 0.004 to 0.1 umol/kg, iv or 0.1 to 1 umol/kg, po via gavage measured up to 79 hrs. The series is classed as ADME, organism-based, Canis lupus familiaris. To be noted: in vivo.
Series [29] in a line: Half-life in Beagle dog at 0.004 to 0.1 umol/kg, iv or 0.1 to 1 umol/kg, po via gavage measured up to 79 hrs. Format: ADME, organism-based, Canis lupus familiaris. To be noted: in vivo.
For series [30], the species on record is Canis familiaris. The series can be described thus: Ex vivo inhibition of FLAP in Beagle dog assessed as reduction in ionophore-stimulated LTB4 production by EIA. Format: functional, organism-based. As to conditions: Canis lupus familiaris.
Series [31] is described as follows: Inhibition of FLAP in Beagle dog whole blood assessed as reduction in calcium ionophore-stimulated LTB4 production preincubated for 30 mins followed by calcium ionophore stimulation and measured after 20 mins by EIA. The series is classed as tissue-based. As to conditions: Canis lupus familiaris.
Series [32] is described as follows: Ratio of drug level in blood to plasma in human at 10 uM incubated for 30 mins by LC-MS/MS analysis. Format: ADME, cell-free.
A short description of series [33]: Drug absorption in Beagle dog at 0.004 to 0.1 umol/kg, iv or 0.1 to 1 umol/kg, po via gavage measured up to 79 hrs. Format: ADME, organism-based, Canis lupus familiaris. As to conditions: in vivo.
Series [34] concerns the target Potassium voltage-gated channel subfamily E member 1 (Homo sapiens, UniProt P15382). The series can be described thus: Inhibition of human IKs by IonWork electrophysiology method.
Series [35] concerns the target Potassium voltage-gated channel subfamily A member 5 (Homo sapiens, UniProt P22460). Description: Inhibition of human Kv1.5 by Ion-work electrophysiology assay.
Series [36] concerns the target Kv channel-interacting protein 2/Potassium voltage-gated channel subfamily D member 3 (Homo sapiens, UniProt Q9UK17+Q9NS61). Description: Inhibition of human Kv4.3/KChIP2 by Ion-work electrophysiology assay. Format: protein-complex assay.
Series [37] addresses Potassium/sodium hyperpolarization-activated cyclic nucleotide-gated channel 4 (Homo sapiens, UniProt Q9Y3Q4). Description: Inhibition of human HCN4 by Ion-work electrophysiology assay.
The target in series [38] is Voltage-dependent T-type calcium channel subunit alpha-1H (Homo sapiens) (UniProt O95180). Description: Inhibition of human Cav3.2 by Ion-work electrophysiology assay.
The target in series [39] is Sodium channel protein type 5 subunit alpha (Homo sapiens, UniProt Q14524). The series can be described thus: Inhibition of human NaV1.5 by Ion-work electrophysiology assay.
Series [40] can be described thus: Cytotoxicity against human THLE cells incubated for 24 hrs by MTS assay. The series is classed as cell-based. Background: Formazan colour is commonly taken as a measure of viable cells.
Series [41] deals with Polyunsaturated fatty acid lipoxygenase ALOX12 (Homo sapiens, UniProt P18054). The series can be described thus: Inhibition of 12-lipoxygenase (unknown origin).
Polyunsaturated fatty acid lipoxygenase ALOX12, sequence (P18054 whole entry): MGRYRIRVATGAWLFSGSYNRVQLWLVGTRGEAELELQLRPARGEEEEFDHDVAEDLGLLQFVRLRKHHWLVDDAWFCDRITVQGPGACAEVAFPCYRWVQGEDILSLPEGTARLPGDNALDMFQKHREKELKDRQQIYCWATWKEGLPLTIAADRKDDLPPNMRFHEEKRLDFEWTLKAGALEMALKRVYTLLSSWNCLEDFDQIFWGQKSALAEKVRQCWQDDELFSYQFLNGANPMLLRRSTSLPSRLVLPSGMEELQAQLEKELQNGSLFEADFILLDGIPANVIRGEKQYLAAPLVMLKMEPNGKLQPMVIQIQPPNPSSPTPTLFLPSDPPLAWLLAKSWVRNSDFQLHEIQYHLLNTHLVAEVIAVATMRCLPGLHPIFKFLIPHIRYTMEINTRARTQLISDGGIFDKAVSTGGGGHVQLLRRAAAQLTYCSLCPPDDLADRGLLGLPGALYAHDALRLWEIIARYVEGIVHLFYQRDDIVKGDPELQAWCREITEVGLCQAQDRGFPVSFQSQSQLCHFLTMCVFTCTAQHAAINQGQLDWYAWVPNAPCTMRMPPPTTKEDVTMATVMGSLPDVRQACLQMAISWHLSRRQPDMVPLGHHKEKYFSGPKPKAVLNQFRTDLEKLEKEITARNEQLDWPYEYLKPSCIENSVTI
The target in series [42] is Polyunsaturated fatty acid lipoxygenase ALOX15 (Homo sapiens, UniProt P16050). The series can be described thus: Inhibition of 15-lipoxygenase (unknown origin).
Polyunsaturated fatty acid lipoxygenase ALOX15, sequence (P16050 whole entry): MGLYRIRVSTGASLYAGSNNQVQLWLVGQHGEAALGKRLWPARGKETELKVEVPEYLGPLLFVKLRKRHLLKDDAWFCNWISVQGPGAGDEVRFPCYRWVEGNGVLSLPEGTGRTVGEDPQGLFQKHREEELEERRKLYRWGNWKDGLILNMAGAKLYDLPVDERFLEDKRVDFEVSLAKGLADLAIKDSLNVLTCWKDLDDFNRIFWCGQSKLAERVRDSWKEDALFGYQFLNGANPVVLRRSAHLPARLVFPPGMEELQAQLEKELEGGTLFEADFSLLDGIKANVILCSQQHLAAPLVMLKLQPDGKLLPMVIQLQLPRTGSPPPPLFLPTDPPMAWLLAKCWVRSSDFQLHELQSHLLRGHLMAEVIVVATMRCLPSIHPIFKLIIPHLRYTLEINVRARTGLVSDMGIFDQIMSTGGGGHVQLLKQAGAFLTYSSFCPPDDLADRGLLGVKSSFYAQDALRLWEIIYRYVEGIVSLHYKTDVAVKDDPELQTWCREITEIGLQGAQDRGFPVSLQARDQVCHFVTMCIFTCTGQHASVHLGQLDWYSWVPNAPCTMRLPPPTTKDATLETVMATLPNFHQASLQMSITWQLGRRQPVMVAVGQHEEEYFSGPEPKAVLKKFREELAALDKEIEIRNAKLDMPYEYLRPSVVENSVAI
The test system of series [43] is HepG2. Description: Induction of mitochondrial impairment in human HepG2 cells incubated for 24 hrs by CellTiter-Glo Luminescent Cell Viability Assay. Format: cell-based. As to conditions: hepg2, 24 h.
The nature of series [44]: Genotoxicity in Salmonella typhimurium by Ames test. The series is classed as toxicity. As to conditions: salmonella enterica subsp. enterica serovar typhimurium. Put shortly: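 Two-strain Salmonella Ames test, with and without metabolic activation by rat liver S9 fraction; applied to amino pyrazole building blocks present in the series.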
For series [45], the target named is Polyunsaturated fatty acid 5-lipoxygenase (Homo sapiens, UniProt P09917). Description: Inhibition of 5-lipoxygenase (unknown origin).
Polyunsaturated fatty acid 5-lipoxygenase, sequence (P09917 whole entry): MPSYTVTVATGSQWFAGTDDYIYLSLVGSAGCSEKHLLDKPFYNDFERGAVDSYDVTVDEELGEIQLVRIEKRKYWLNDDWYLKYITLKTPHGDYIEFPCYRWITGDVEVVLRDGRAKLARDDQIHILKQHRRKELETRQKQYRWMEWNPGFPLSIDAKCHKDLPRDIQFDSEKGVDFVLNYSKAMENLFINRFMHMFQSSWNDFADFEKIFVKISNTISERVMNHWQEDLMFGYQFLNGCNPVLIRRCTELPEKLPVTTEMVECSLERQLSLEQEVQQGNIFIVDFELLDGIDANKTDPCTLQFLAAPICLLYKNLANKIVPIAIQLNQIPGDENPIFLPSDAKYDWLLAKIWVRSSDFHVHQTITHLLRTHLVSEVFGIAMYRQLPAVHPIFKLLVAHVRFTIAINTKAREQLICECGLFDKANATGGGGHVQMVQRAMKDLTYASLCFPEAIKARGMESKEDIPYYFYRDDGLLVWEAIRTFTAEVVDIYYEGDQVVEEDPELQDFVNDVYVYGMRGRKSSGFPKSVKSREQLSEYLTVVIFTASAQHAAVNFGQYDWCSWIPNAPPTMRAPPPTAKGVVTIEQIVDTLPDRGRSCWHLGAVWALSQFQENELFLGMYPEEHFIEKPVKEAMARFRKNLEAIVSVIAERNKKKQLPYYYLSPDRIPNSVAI
Series [46] in a line: physchem. As to conditions: phosphate buffer, pH 7.4.

Broadly, the logD is lipophilicity at a set pH, counting ionised and neutral species. A high value points to a more lipophilic compound. For the compound `Cn1cc(NC(=O)[C@@H]2CCCC[C@H]2C(=O)c2ccc(-c3ccn[nH]3)cc2)c(OC(F)F)n1`, in [1], the Stability entry is reported as “Unstable”. This compound registered a logD in series [2] of 3.
Usually pIC50 stands for −log10 of the IC50, conventionally taken in molar units. Broadly, the pEC50 is the negative decadic logarithm of the EC50, by convention in mol/L. As usually defined, the Papp A→B is the apparent permeability from the apical to the basolateral side of a cell layer. The term half-life denotes how long it takes for the measured level to halve. Read a high half-life as slow loss. One may read the bioavailability as dose-corrected exposure relative to a reference, in per cent. Low values mean poor availability, high ones good availability. As a reminder, the fraction unbound is the share of the substance not bound to proteins or other matrix. One may read the solubility as the dissolved amount per volume that the medium holds. Read a high solubility as much dissolved substance. As for `Cc1cc(-c2ccc(C(=O)[C@@H]3CCCC[C@H]3C(=O)Nc3cn(C)nc3C)cc2)n[nH]1`, the pIC50 was less than 4.60 in series [3]; 3.92 in series [10]; 7.20 in series [13]; 7.20 in series [15]; less than 4.00 in series [18]; 7.47 in series [30]. The pIC50 in series [31] is 7.55. In addition, the “inhibition (INH)” value in [4], in series [5], in [12], in series [34], in series [35] and in series [36] was “Not Active” throughout. For the same compound, the “inhibition (INH)” value in series [37], in series [39], in [41], in [42] and in [45] was “Not Active” in each case. For the same compound, the Selectivity ratio result in [6] and in series [7] was “>= 100” in each case. Further, the Activity result in series [8] is “Non-Toxic”; in series [9] it was “Not Active”; in series [40] it was “Non-Toxic”; in series [43] it was “Non-Toxic”; in series [44], “Non-Toxic”. In series [11], the negative-log EC50 (pEC50) is 4.49. The compound further gave a logD in series [2] of 3. In addition, the fpIC50 in series [14] was 8.1. For the same compound, in series [16], the hepatocyte CLint at 1 µM was determined as 4 µL/min/1e6 cells. The Papp A→B in [17] worked out at 20 ×10⁻⁶ cm/s. Moreover, the Stability in series [19] turned out to be 72%. For the same compound, the clearance in series [20] is 6 mL/min/kg; in [28], 3.33 mL/min/kg. For the same compound, the Vd was found to be 0.83 L/kg in series [21] and 0.98 L/kg in series [27]. Moreover, the half-life is 270 min in [22] and 204 min in series [29]. The results for the bioavailability in series [23] and in [26] were 47% and 51%, respectively. Further, the results for the fraction unbound in series [24] and in [25] were 0.11 and 0.043, respectively. Besides, in series [30], the inhibition result was “Dose-dependent effect”. Besides, the blood plasma ratio at 0.5 h, 10 µM in series [32] came to 0.74. The ka in series [33] was found to be 5.3 h⁻¹. The inhibition entry in [38] was “inactive”. The compound further displayed a solubility at 24 h in series [46] of 225 µM (≈ 91.2 µg/mL).
